From ChEMBL document CHEMBL1131580, “Antihyperglycemic activities of cryptolepine analogues: an ethnobotanical lead structure isolated from Cryptolepis sanguinolenta” (1998) come the findings set out here.

For experiment [1], the system named is 3T3-L1. Kind of experiment: In vitro glucose transport activity in 3T3-LI adipocytes at 10 uM concentration. It counts as functional, Mus musculus. Put shortly: (§1)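 Differentiated 3T3-L1 adipocytes, no added insulin, treated in triplicate for 18 h with compound at 3, 10 or 30 µM. Glucose transport expressed as % (relative to untreated); values are means of triplicate runs, significance by one-tailed independent Student's t-test.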

For experiment [2], the system named is 3T3-L1. Kind of experiment: In vitro glucose transport activity in 3T3-LI adipocytes at 3 uM concentration. It is filed as functional, Mus musculus. Put shortly: as §1
Experiment [3] concerns 3T3-L1. Kind of experiment: In vitro glucose transport activity in 3T3-LI adipocytes at 30 uM concentration. It counts as functional, Mus musculus. Put shortly:
as §1

The test system of experiment [4] is Mus musculus. The experiment in a line: Change in plasma glucose levels measured in genetically altered obese diabetic mice(db/db) at 100 mg/kg at 3 hr postdose. It counts as functional.
Experiment [5] has as its system Mus musculus. Kind of experiment: Change in plasma glucose levels measured in genetically altered obese diabetic mice(db/db) at 100 mg/kg at 24 hr postdose. It is filed as functional.
Experiment [6] relates to Mus musculus. Kind of experiment: Food intake measured in genetically altered obese diabetic mice(db/db) at 100 mg/kg dose; 2 animals died. It is filed as functional.
Experiment [7] relates to Mus musculus. The experiment in a line: Mean body weight measured in genetically altered obese diabetic mice(db/db) at 100 mg/kg at 0 hr postdose. It counts as functional. An outline of the steps: (§2)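 Obese diabetic C57BL/KS-db/db mice, single dose at t = 0, n = 8 per group (n = 5 for parent compound). Body weight recorded per mouse at 0 and 24 h; food intake reported as g/mouse/day. Vehicle used as negative control, metformin as positive control.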

Experiment [8] relates to Mus musculus. Kind of experiment: Mean body weight measured in genetically altered obese diabetic mice(db/db) at 100 mg/kg at 24 hr postdose. It is filed as functional. An outline of the steps: as §2
Experiment [9] concerns Mus musculus. Kind of experiment: Change in plasma glucose levels measured in genetically altered obese diabetic mice(db/db) at 30 mg/kg at 24 hr postdose. It is filed as functional.
Experiment [10] concerns Mus musculus. Kind of experiment: Change in plasma glucose levels measured in genetically altered obese diabetic mice(db/db) at 30 mg/kg at 3 hr postdose. It counts as functional.
The test system of experiment [11] is Mus musculus. The experiment in a line: Food intake measured in genetically altered obese diabetic mice(db/db) at 30 mg/kg dose. It counts as functional. An outline of the steps:
as §2

Experiment [12] concerns Mus musculus. Kind of experiment: Mean body weight measured in genetically altered obese diabetic mice(db/db) at 30 mg/kg at 0 hr postdose. It counts as functional. An outline of the steps: as §2
For experiment [13], the system named is Mus musculus. The experiment in a line: Mean body weight measured in genetically altered obese diabetic mice(db/db) at 30 mg/kg at 24 hr postdose. It counts as functional. An outline of the steps: as §2
In experiment [14] the test system is Mus musculus. The experiment in a line: Food intake measured in genetically altered obese diabetic mice(db/db) at 100 mg/kg dose; 6 animals died. It counts as functional.
The test system of experiment [15] is Mus musculus. The experiment in a line: Mean body weight measured in genetically altered obese diabetic mice(db/db) at 30 mg/kg at 0 h postdose. It is filed as functional. Put shortly: as §2
Experiment [16] has as its system Mus musculus. Kind of experiment: Mean body weight measured in genetically altered obese diabetic mice(db/db) at 30 mg/kg at 24 h postdose. It is filed as functional. Put shortly:
as §2

As for `CC[n+]1c2ccccc2cc2[nH]c3ccccc3c21.[Cl-]`, the values for the Glucose transport with 3T3-L1 [1], in the experiment with 3T3-L1 [2] and in the experiment with 3T3-L1 [3] were 228%, 197% and 404%, respectively. For the same compound, the Change is listed as -23.2% in the experiment on Mus musculus [4], -26.5% with Mus musculus [5], -4.1% in the experiment on Mus musculus [9] and -7.7% in the experiment on Mus musculus [10]. The Food intake is 1 g mouse-1 day-1 with Mus musculus [6] and 5.1 g mouse-1 day-1 with Mus musculus [11]. The Mean body weight in the experiment on Mus musculus [7] is reported as 44.6 g mouse-1; in the experiment with Mus musculus [8] it was 43.3 g mouse-1; in the experiment with Mus musculus [12] it was 41.7 g mouse-1; with Mus musculus [13] it was 41.2 g mouse-1.
For `CCCC[n+]1c2ccccc2cc2[nH]c3ccccc3c21.[Cl-]`, the Glucose transport came out at 868% with 3T3-L1 [1], 561% with 3T3-L1 [2] and 490% in the experiment with 3T3-L1 [3]. In addition, the Change is listed as -33.8% with Mus musculus [4], -2.2% in the experiment with Mus musculus [5], -22% in the experiment on Mus musculus [9] and 4% with Mus musculus [10]. In addition, the Food intake was determined as 2.6 g mouse-1 day-1 in the experiment with Mus musculus [14] and 6 g mouse-1 day-1 in the experiment on Mus musculus [11]. The Mean body weight is 45.8 g mouse-1 in the experiment with Mus musculus [7], 45.8 g mouse-1 in the experiment on Mus musculus [8], 38.7 g mouse-1 in the experiment on Mus musculus [15] and 38.6 g mouse-1 in the experiment with Mus musculus [16].
